Source: ChEMBL document CHEMBL4814011, “Discovery of a novel class of inhaled dual pharmacology muscarinic antagonist and β2 agonist (MABA) for the treatment of chronic obstructive pulmonary disease (COPD)” (Bioorg Med Chem Lett, 2021)
Active and inactive are the calls of the source. No cut-off for these calls is given here.

What was measured:
[1] = (§1) Antagonist activity at muscarinic M3 receptor in guinea pig trachea assessed as inhibition of carbachol-induced contraction; assay type: tissue-based, Cavia porcellus
How it was run: (§2)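 Isolated guinea pig tracheal tissue was contracted with the muscarinic agonist carbachol, and inhibition of contraction was scored. A parallel histamine (H1) challenge, opposed only by the β2 component, was used to estimate the β2 share.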

[2] = molecular target: beta-2 adrenergic receptor (guinea pig); assay: Agonist activity at beta-2 adrenergic receptor in guinea pig trachea assessed as inhibition of histamine-induced contraction
[3] = molecular target: Muscarinic acetylcholine receptor M3 (Homo sapiens, UniProt P20309); assay: Displacement of [3H]-N-methylscopolamine from human muscarinic M3 receptor
Chain of Muscarinic acetylcholine receptor M3 (P20309 whole entry): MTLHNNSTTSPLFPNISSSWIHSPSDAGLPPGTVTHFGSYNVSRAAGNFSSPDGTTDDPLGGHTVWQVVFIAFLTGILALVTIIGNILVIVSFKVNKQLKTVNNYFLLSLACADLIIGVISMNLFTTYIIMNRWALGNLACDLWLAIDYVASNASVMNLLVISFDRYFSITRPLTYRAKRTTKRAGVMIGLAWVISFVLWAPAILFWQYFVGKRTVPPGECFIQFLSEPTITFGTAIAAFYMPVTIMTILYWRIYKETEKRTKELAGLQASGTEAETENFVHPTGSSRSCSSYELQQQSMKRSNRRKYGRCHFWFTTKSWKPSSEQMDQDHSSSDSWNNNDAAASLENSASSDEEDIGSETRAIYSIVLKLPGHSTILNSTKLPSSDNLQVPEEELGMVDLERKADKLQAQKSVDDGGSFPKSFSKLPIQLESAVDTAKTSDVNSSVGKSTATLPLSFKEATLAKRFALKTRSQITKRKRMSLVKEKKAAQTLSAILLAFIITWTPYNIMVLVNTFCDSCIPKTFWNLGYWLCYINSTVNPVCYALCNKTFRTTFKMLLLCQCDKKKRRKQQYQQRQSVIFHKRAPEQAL

[4] = molecular target: Beta-2 adrenergic receptor (Homo sapiens, UniProt P07550); assay: Displacement of 125I-cyanopindolol from human adrenergic beta2 receptor
Chain of Beta-2 adrenergic receptor (P07550 whole entry): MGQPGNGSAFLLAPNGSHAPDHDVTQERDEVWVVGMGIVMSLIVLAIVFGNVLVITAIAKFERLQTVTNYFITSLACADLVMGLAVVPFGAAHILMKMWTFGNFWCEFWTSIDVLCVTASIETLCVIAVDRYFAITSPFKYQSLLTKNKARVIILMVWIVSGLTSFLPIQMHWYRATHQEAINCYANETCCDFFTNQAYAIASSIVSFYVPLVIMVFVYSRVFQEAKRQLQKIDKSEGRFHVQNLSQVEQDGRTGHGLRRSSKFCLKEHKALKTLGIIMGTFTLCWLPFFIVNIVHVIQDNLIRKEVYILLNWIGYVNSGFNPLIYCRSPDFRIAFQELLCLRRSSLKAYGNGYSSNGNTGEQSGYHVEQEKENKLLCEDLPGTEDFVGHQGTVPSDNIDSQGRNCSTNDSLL
How it was run: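 Radioligand binding on cloned human β2 adrenoceptor, with displacement of 125I-cyanopindolol.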

Cavia porcellus [5] = species: Cavia porcellus; assay: Activity at muscarinic M3 and adrenergic beta2 in guinea pig trachea assessed as time taken for compound action by MABA assay; assay type: tissue-based
Cavia porcellus [6] = species: Cavia porcellus; assay: as §1; assay type: tissue-based; how it was run: as §2
[7] = Protein binding in human plasma; assay type: ADME, cell-free; conditions: for fraction unbound: read-out: PPB (converted)
[8] = Protein binding in rat plasma; assay type: ADME, cell-free; conditions: for fraction unbound: read-out: PPB (converted)
[9] = In vivo agonist activity at adrenergic beta2 receptor in guinea pig assessed as reduction in acetylcholine/histamine-induced bronchoconstriction at 3 mg/kg, IT(Intratracheal) measured after 24 hrs by Konzett-Roessler methodology relative to control; assay type: functional; conditions: Cavia porcellus, inhaled or nasal
[10] = In vivo agonist activity at adrenergic beta2 receptor in guinea pig assessed as reduction in acetylcholine/histamine-induced bronchoconstriction at 3 mg/kg, IT(Intratracheal) measured after 1 hr by Konzett-Roessler methodology relative to control; assay type: functional; conditions: Cavia porcellus, inhaled or nasal
[11] = In vivo agonist activity at adrenergic beta2 receptor in guinea pig assessed as reduction in acetylcholine/histamine-induced bronchoconstriction at 1 mg/kg, IT(Intratracheal) measured after 1 hr by Konzett-Roessler methodology relative to control; assay type: functional; conditions: Cavia porcellus, inhaled or nasal
[12] = In vivo agonist activity at adrenergic beta2 receptor in guinea pig assessed as reduction in acetylcholine/histamine-induced bronchoconstriction at 1 mg/kg, IT(Intratracheal) measured after 24 hrs by Konzett-Roessler methodology relative to control; assay type: functional; conditions: Cavia porcellus, inhaled or nasal
[13] = Protein binding in guinea pig plasma; assay type: ADME, cell-free, Cavia porcellus

| Structure (SMILES) | pIC50 [1] | pIC50 [2] | Ki [3] | Ki [4] | TIME (Cavia porcellus [5]; filed as modulator) | TIME (Cavia porcellus [5]) | also measured |
| --- | --- | --- | --- | --- | --- | --- | --- |
| O=C(NC(c1ccccc1)c1cccc(OCCCCCCCCNC[C@H](O)c2ccc(O)c3[nH]c(=O)ccc23)c1)O[C@H]1CN2CCC1CC2 (stereo partly specified) | 8.7 | 7.8 | 0.158 nM | 0.2 nM | < 1.5 h | – | – |
| O=C(N[C@@H](c1ccccc1)c1cccc(OCCCCCCNC[C@H](O)c2ccc(O)c3[nH]c(=O)ccc23)c1)O[C@H]1CN2CCC1CC2 | – | – | 0.126 nM | 0.501 nM | – | – | pIC50 (Cavia porcellus [6]): inactive |
| O=C(N[C@H](c1ccccc1)c1cccc(OCCCCCCNC[C@H](O)c2ccc(O)c3[nH]c(=O)ccc23)c1)O[C@H]1CN2CCC1CC2 | – | – | 3.98 nM | 0.0398 nM | – | – | pIC50 (Cavia porcellus [6]): inactive |
| O=C(NC(c1ccccc1)c1ccccc1)O[C@H]1CN2CCC1CC2 | – | – | 1.26 nM | – | – | – | – |
| O=C(NC(c1ccccc1)c1cccc(OCCCCCCCCCNC[C@H](O)c2ccc(O)c3[nH]c(=O)ccc23)c1)O[C@H]1CN2CCC1CC2 (stereo partly specified) | 7.5 | 7.3 | 0.251 nM | 0.2 nM | – | > 4.5 h | – |
| O=C(NC(c1ccccc1)c1ccc(OCCCCCCCCCNC[C@H](O)c2ccc(O)c3[nH]c(=O)ccc23)cc1)O[C@H]1CN2CCC1CC2 (stereo partly specified) | 8.3 | 7.3 | 10 nM | 0.251 nM | – | > 4.5 h | – |
| O=C(NC(c1ccccc1)c1cccc(OCCCCCCNC[C@H](O)c2ccc(O)c3[nH]c(=O)ccc23)c1)O[C@H]1CN2CCC1CC2 (stereo partly specified) | 9.9 | 9.8 | 0.316 nM | 0.0158 nM | < 2.25 h | – | – |
| O=C(N[C@@H](c1ccccc1)c1ccc(-c2cccc(OCc3ccc(C(=O)NCCCNC[C@H](O)c4ccc(O)c5[nH]c(=O)ccc45)cc3)c2)cc1)O[C@H]1CN2CCC1CC2 | 9.7 | 9.8 | 0.1 nM | 0.0126 nM | – | > 4.5 h | fraction unbound [7]: 0.05; fraction unbound [8]: 0.05 |
| O=C(N[C@@H](c1ccccc1)c1ccc(-c2cccc(OCc3ccc(C(=O)N(CCCNC[C@H](O)c4ccc(O)c5[nH]c(=O)ccc45)Cc4ccccc4)cc3)c2)cc1)O[C@H]1CN2CCC1CC2 | 8.7 | 9 | 0.126 nM | 0.1 nM | – | > 3 h | inhibition in vivo at 3 mg/kg [9]: 20%; inhibition in vivo at 3 mg/kg [10]: 63%; fraction unbound [7]: < 0.01; fraction unbound [8]: 0.03; inhibition in vivo at 1 mg/kg [11]: 27% |
| O=C(NC(c1ccccc1)c1cccc(OCCCCCCCNC[C@H](O)c2ccc(O)c3[nH]c(=O)ccc23)c1)O[C@H]1CN2CCC1CC2 (stereo partly specified) | 9.3 | 8.1 | 0.398 nM | 0.1 nM | < 1.5 h | – | – |
| CCN(CCCNC[C@H](O)c1ccc(O)c2[nH]c(=O)ccc12)C(=O)c1ccc(COc2cccc(-c3ccc([C@@H](NC(=O)O[C@H]4CN5CCC4CC5)c4ccccc4)cc3)c2)cc1 | 9.5 | 9.5 | 0.251 nM | 0.0501 nM | – | > 3.75 h | fraction unbound [7]: 0.04; fraction unbound [8]: 0.06 |
| O=C(NC(c1ccccc1)c1cccc(OCCCCCNC[C@H](O)c2ccc(O)c3[nH]c(=O)ccc23)c1)O[C@H]1CN2CCC1CC2 (stereo partly specified) | 8.5 | 9 | 0.398 nM | 0.0251 nM | < 0.75 h | – | – |
| O=C(N[C@@H](c1ccccc1)c1cccc(OCc2ccc(CCNC[C@H](O)c3ccc(O)c4[nH]c(=O)ccc34)cc2)c1)O[C@H]1CN2CCC1CC2 | 9.3 | 9.1 | – | – | – | > 4.5 h | inhibition in vivo at 3 mg/kg [9]: 35%; inhibition in vivo at 3 mg/kg [10]: 67%; inhibition in vivo at 1 mg/kg [12]: 42%; PPB [7]: 98%; PPB [13]: 99%; PPB [8]: 98%; inhibition in vivo at 1 mg/kg [11]: 20% |
